Assay results: ChEMBL document CHEMBL4359926, “Design, synthesis, and evaluation of potent novel peroxisome proliferator-activated receptor γ indole partial agonists” (Bioorg Med Chem Lett, 2019)
The source made the active and inactive calls. No cut-off for these calls is given here.

Assays:
[1] = target: T1, Peroxisome proliferator-activated receptor gamma (Homo sapiens, UniProt P37231); assay: Displacement of fluormone PPAR green tracer ligand from recombinant GST-tagged PPARgamma ligand binding domain (unknown origin) incubated for 4 hrs by competitive fluorescence polarization binding assay
T1 sequence (P37231 whole entry): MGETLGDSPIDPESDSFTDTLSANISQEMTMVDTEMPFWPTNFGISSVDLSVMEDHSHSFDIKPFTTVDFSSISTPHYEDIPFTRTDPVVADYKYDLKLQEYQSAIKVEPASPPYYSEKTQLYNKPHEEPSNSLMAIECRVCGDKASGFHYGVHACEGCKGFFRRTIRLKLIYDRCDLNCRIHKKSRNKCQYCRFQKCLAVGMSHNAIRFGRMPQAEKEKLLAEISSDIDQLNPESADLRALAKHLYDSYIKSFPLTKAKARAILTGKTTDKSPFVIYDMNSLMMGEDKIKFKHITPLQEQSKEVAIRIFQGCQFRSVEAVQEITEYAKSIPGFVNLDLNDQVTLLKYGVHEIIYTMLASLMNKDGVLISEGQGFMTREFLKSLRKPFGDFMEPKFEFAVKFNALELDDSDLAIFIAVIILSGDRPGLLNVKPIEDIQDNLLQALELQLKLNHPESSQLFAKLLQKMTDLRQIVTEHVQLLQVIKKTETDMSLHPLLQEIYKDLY

[2] = target: T2, PPARgamma2 (peroxisome proliferator-activated receptor gamma) (Homo sapiens, UniProt P37231); assay: Transactivation activity at human PPARgamma2 cotransfected with PPRE X3-TK-luc in human HEK293 cells incubated for 24 hrs by luciferase reporter gene assay relative to rosiglitazone; type: cell-based
T2 sequence (P37231 whole entry): T1 sequence (P37231 whole entry)
In short: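 HEK-293 cells grown in DMEM with 4.5 g/liter glucose and 10% bovine calf serum at 37°C, 5% CO₂. Co-transfected with human PPARγ2 plasmid and PPRE X3-TK-luc, then left 16 h. Compounds at 100 to 0.001 μM (10-fold steps), 0.1% DMSO final, for 24 h. Lysate luciferase read by luminescence.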

[3] = target: T3, Peroxisome proliferator-activated receptor gamma (Mus musculus, UniProt P37238); assay: Induction of PPARgamma-mediated adipogenesis in mouse 3T3L1 cells assessed as increase in cell differentiation at 10 uM compound treatment renewed every 2 days and measured on day 7 by Oil-red O staining based assay; settings: 48 h
T3 sequence (P37238 whole entry): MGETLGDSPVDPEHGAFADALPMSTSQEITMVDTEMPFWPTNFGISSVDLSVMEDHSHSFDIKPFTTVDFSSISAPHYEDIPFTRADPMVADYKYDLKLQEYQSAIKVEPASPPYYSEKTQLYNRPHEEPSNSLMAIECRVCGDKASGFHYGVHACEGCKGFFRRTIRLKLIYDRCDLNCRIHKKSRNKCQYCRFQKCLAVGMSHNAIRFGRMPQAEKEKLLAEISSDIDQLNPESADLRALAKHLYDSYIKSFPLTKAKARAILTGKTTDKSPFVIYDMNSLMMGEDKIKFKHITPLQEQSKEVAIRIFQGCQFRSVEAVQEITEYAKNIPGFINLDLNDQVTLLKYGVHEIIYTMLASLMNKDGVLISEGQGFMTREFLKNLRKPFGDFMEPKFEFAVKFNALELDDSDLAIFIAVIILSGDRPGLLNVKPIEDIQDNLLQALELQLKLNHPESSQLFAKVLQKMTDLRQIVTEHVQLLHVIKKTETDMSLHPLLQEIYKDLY
In short: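 3T3-L1 cells were induced with DMEM/10% FBS containing 1 μg/ml insulin, 1 μM dexamethasone and 0.5 mM IBMX plus compounds (10 μM) for 48 h. They were then kept in maintenance DMEM/10% FBS with compounds, with medium renewed every 2 days. At day 7 cells were fixed in 4% formaldehyde for 30 min and stained with 0.3% Oil Red O for 1 h at 37 °C. Lipid droplets were viewed by microscopy; DMSO 0.1% final.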

[4] = target: T3, Peroxisome proliferator-activated receptor gamma; assay: Induction of PPARgamma-mediated adipogenesis in mouse 3T3L1 cells assessed as upregulation of FABP4 mRNA expression at 10 uM by qRT-PCR analysis; type: cell-based
In short: (§1)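 Confluent 3T3-L1 cells were differentiated in 10% FBS/DMEM with 0.5 mmol/L IBMX, 1 μmol/L dexamethasone and 10 μg/mL insulin plus compounds (10 μM) for 48 h, then 10 μg/mL insulin alone for another 48 h. RNA was extracted and analyzed by qRT-PCR (35 cycles). Relative mRNA was calculated by ΔΔCt normalized to TBP.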

[5] = target: T3, Peroxisome proliferator-activated receptor gamma; assay: Induction of PPARgamma-mediated adipogenesis in mouse 3T3L1 cells assessed as upregulation of Glut4 mRNA expression at 10 uM by qRT-PCR analysis; type: cell-based; in short: as §1
[6] = target: T3, Peroxisome proliferator-activated receptor gamma; assay: Induction of PPARgamma-mediated adipogenesis in mouse 3T3L1 cells assessed as upregulation of LPL mRNA expression at 10 uM by qRT-PCR analysis; type: cell-based; in short: as §1
[7] = target: T4, Peroxisome proliferator-activated receptor gamma (Mus musculus) (UniProt P37238); assay: Partial agonist activity at PPARgamma in mouse 3T3-L1 cells assessed as decrease in PPARgamma S273 phosphorylation at 10 uM preincubated for 24 hrs followed by TNFalpha stimulation for 3 hrs by Western blotting analysis
T4 sequence (whole entry): T3 sequence (P37238 whole entry)

[8] = target: T5, Peroxisome proliferator-activated receptor gamma (Homo sapiens) (UniProt P37231); assay: Potency index, ratio of UHC1 IC50 to compound IC50 for displacement of fluormone PPAR green tracer ligand from recombinant GST-tagged PPARgamma ligand binding domain (unknown origin) incubated for 4 hrs by competitive fluorescence polarization binding assay
T5 sequence (whole entry): T1 sequence (P37231 whole entry)

[9] = target: T4, Peroxisome proliferator-activated receptor gamma (Mus musculus); assay: Partial agonist activity at PPARgamma in mouse 3T3-L1 cells assessed as decrease in PPARgamma S273 phosphorylation by measuring upregulation of adiponectin mRNA expression at 10 uM by qRT-PCR analysis; type: cell-based
[10] = target: T4, Peroxisome proliferator-activated receptor gamma (Mus musculus); assay: Partial agonist activity at PPARgamma in mouse 3T3-L1 cells assessed as decrease in PPARgamma S273 phosphorylation by measuring upregulation of adipsin mRNA expression at 10 uM by qRT-PCR analysis; type: cell-based
[11] = target: T4, Peroxisome proliferator-activated receptor gamma (Mus musculus); assay: Partial agonist activity at PPARgamma in mouse 3T3L1 cells assessed as decrease in PPARgamma S273 phosphorylation by measuring upregulation of Car3 mRNA expression at 10 uM by qRT-PCR analysis; type: cell-based

| Structure (SMILES) | IC50 [1] [nM] | Ki [1] [nM] | Emax at 24 h [2] [%] | also measured |
| --- | --- | --- | --- | --- |
| Cc1c(C)n(Cc2ccc(-c3ccccc3C(=O)O)cc2)c2ccc(C(=O)NCc3ccc4c(c3)OCO4)cc12 | 15 | 12 | 36 | – |
| COc1cc(CNC(=O)c2ccc3c(c2)c(C)c(C)n3Cc2cccc(C(F)(F)F)c2)ccc1O | 10 | – | 46 | – |
| Cc1c(C)n(Cc2ccc(-c3ccccc3C(=O)O)cc2)c2ccc(C(=O)NCc3ccc(S(N)(=O)=O)cc3)cc12 | 312 | 244 | 0 | – |
| Cc1c(C)n(Cc2ccc(-c3ccccc3C(=O)O)cc2)c2ccc(C(=O)NCc3ccccn3)cc12 | 34 | 27 | 15 | – |
| CN(CCOc1ccc(CC2SC(=O)NC2=O)cc1)c1ccccn1 (configuration not stated) [ROSIGLITAZONE] | – | – | – | Activity [3]: Active; Activity [4]: Active; Activity [5]: Active; Activity [6]: Active; inhibition [7]: Active |
| Cc1c(C)n(Cc2cccc(C(F)(F)F)c2)c2ccc(C(=O)NCc3ccc4c(c3)OCO4)cc12 | 16 | – | 32 | – |
| Cc1c(C)n(Cc2ccc(-c3ccccc3C(=O)O)cc2)c2ccc(C(=O)NCCc3ccc(O)cc3)cc12 | 48 | 38 | 31 | – |
| Cc1c(C)n(Cc2ccc(-c3ccccc3C(=O)O)cc2)c2ccc(C(=O)NCC3CCNCC3)cc12 | 12100 | 9460 | 11 | – |
| Cc1c(C)n(Cc2ccc(-c3ccccc3C(=O)O)cc2)c2ccc(C(=O)NCc3cccnc3)cc12 | 536 | 440 | 45 | inhibition [7]: Active |
| COc1ccc(OC)c(CNC(=O)c2ccc3c(c2)c(C)c(C)n3Cc2cccc(C(F)(F)F)c2)c1 | 48 | 38 | 27 | – |
| COc1cc(CNC(=O)c2ccc3c(c2)c(C)c(C)n3Cc2ccc(-c3ccccc3C(=O)O)cc2)ccc1O | 17 | 13 | 15 | Ratio IC50 [8]: > 30; Activity [9]: Active; Activity [10]: Active; Activity [11]: Active; Activity [4]: Active; Activity [5]: Active; Activity [6]: Active; inhibition [7]: Active |
| Cc1c(C)n(Cc2ccc(-c3ccccc3C(=O)O)cc2)c2ccc(C(=O)NCc3cccc(OCC(=O)O)c3)cc12 | 66 | 52 | 56 | – |
| Cc1c(C)n(Cc2cccc(C(F)(F)F)c2)c2ccc(C(=O)NCc3ccccn3)cc12 | 185 | 144 | 59 | – |
| Cc1c(C)n(Cc2ccc(-c3ccccc3C(=O)O)cc2)c2ccc(C(=O)NC3CCNCC3)cc12 | 41300 | 32200 | 17 | – |
| Cc1c(C)n(Cc2cccc(C(F)(F)F)c2)c2ccc(C(=O)N[C@@H](Cc3ccc(O)cc3)C(=O)O)cc12 | 346 | 270 | 44 | – |
| Cc1c(C)n(Cc2ccc(-c3ccccc3C(=O)O)cc2)c2ccc(C(=O)O)cc12 | 4870 | 3800 | 16 | – |
